# According to ChEMBL document CHEMBL4732057, “Design, synthesis and biological evaluation of second-generation benzoylpiperidine derivatives as reversible monoacylglycerol lipase (MAGL) inhibitors” (Eur J Med Chem, 2021):
# Activity calls are given as the source filed them. The calls are words filed in the database; no cut-off is given here.
# Columns and labels:
# [1] = target: T1, Fatty-acid amide hydrolase 1 (Mus musculus) (UniProt O08914); assay: Inhibition of FAAH in mouse brain membrane up to 30 uM preincubated for 25 mins followed by TAMRA-FP labeling addition and measured after 5 mins by competitive ABPP based analysis; format: cell membranes; conditions: dose microM <=30, time 30.0 min
# T1 sequence (whole entry): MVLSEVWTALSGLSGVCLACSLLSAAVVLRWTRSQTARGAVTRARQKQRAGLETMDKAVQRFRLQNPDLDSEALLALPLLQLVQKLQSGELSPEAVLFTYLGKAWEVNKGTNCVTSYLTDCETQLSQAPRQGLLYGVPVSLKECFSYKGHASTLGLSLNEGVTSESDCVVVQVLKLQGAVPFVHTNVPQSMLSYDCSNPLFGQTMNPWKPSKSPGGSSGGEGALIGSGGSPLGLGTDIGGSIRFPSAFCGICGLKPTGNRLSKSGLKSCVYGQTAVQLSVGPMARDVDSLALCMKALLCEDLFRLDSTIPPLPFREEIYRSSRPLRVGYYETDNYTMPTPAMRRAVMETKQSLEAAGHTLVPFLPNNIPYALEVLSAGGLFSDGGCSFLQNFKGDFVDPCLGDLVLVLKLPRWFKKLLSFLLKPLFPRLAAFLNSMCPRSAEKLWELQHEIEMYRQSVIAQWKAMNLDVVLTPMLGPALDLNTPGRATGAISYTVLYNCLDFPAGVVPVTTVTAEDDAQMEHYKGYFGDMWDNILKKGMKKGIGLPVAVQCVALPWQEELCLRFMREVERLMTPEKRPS
# Summary of the method: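 Mouse brain membranes, 4 mg/mL in PBS, preincubated 25 min at 25 °C with compound at 10 µM or a range of concentrations. Labelled 5 min with TAMRA-FP at 125 nM final. Proteins resolved on 11% SDS-PAGE and scanned for fluorescence.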
# HCT-116 = assay: Antiproliferative activity against human HCT116 cells as reduction in cell growth measured after 96 hrs by Celltiter-glo luminescent assay; format: functional, cell-based; conditions: HCT-116, 96 h
# Summary of the method: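 Cell lines kept at 37 °C, 5% CO2; 5 × 10^2 cells per well, compound added the day after seeding at 200 to 0.02 µM. Viability read after 96 h by CellTiter-Glo luminescence. IC50 from logistic dose-response curves, in triplicate; error bars are SD.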
inhibition [1],IC50 (HCT-116) [µM],SMILES
inactive,5.3,O=C(c1ccc(Cc2ccccc2)cc1)C1CCN(C(=O)c2cc(O)c(F)cc2F)CC1
inactive,15,O=C(c1ccc(Sc2ccccc2)cc1)C1CCN(C(=O)c2cc(O)c(F)cc2F)CC1
inactive,5.1,O=C(c1ccc(Sc2ccccc2)cc1)C1CCN(C(=O)c2cc(O)ccc2F)CC1
inactive,17,O=C(c1ccc(Cc2ccccc2)cc1)C1CCN(C(=O)c2cc(O)ccc2F)CC1
